PGC1a acetyl inh = PGC1a acetylation modulation, inhibitor mode; actives 0.17% (n = 350,000); inhibition, % at 15.6 µM; U2OS PGC1a acetylation, AlphaScreen anti-acetyl-lysine; with virally co-expressed GCN5 acetyltransferase; AID 651687;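 active = every replicate shows inhibition of at least 40%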;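 note: 0% = neutral control wells and 100% = positive control wells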
CAL PDZ FP-1 = human CAL PDZ-peptide interaction inhibition. inhibition, % at 20 µM. purified CAL PDZ, TMR-peptide fluorescence polarization, 1 h. actives 0.02% (n = 330,000). Q9HD26;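 active = highest replicate inhibition of at least 40%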;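 note: plate controls were DMSO neutral control wells for no effect and unlabeled competitor peptide control wells for full effect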
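Material – purified CerCALP PDZ construct · Detection – FP readout, S and P plane fluorescence · Measure – percent inhibition from loss of millipolarization · Controls – unlabelled peptide for full inhibition, DMSO wells as neutral · Probe or stimulus – TMR-labelled reporter peptide T*-PRC34 bound in PDZ groove · Times – 1 h at RT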
CAL PDZ FP-2 = blocks peptide binding to the human CAL PDZ domain; Q9HD26; purified CAL PDZ, TMR-peptide fluorescence polarization, 1 h; inhibition, % at 24.9 µM; actives 0.92% (n = 300,000);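 active = mean inhibition of at least 30% with at least half of replicates also reaching 30%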;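 note: 0% = DMSO neutral control and 100% = excess unlabeled competitor peptide PRC23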
CFTR F508del cor = correctors of CFTR F508del function in bronchial epithelial cells; CFBE cells, YFP halide quenching; stimulated with forskolin plus potentiator P3; % fluorescence drop versus neutral controls; activity (quench increase), % at 7.58 µM; actives 0.36% (n = 350,000); AID 720511;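 active = mean added fluorescence quench of at least 8% versus neutral control, with both replicates also reaching 8%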;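 note: cells transiently co-express mutant CFTR-F508del with the halide-sensitive YFP; corrector assay measuring rescue of mutant channel to the surface after 24 h compound exposure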
ARNT TACC3 PPI = ARNT/TACC3 interaction disruption; Q9Y6A5; actives 0.66% (n = 390,000); AlphaScreen His-ARNT PAS-B/GST-TACC3 binding, luminescence; TACC3 fragment carries E629A point mutation; inhibition, % at 9.99 µM;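 active = mean inhibition of replicates at least 50% and at least half of replicates each reaching 50%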;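 note: 0% = complete ARNT plus TACC3 wells and 100% = ARNT alone without TACC3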
miR-122 sensor = inhibitors of miR-122 in Huh7 cells; AID 602342; actives 0.3% (n = 340,000); Huh7 miR-122 Renilla luciferase sensor, 48 h; neutral wells = 0, positive control = 100; activation (reporter increase), % at 12.5 µM;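 active = mean replicate activation score at least 90 and every replicate individually at or above 90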;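 note: higher luciferase means less miR-122 activity so hits act as miR-122 inhibitors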
* hit, by the source's call; . = no result given; [ ] = dose if it differs, or a comment. Compounds with a hit are over-represented: about 1.7% of the library has one in this group of screens.

SMILES | PGC1a acetyl inh | CAL PDZ FP-1 | CAL PDZ FP-2 | CFTR F508del cor | ARNT TACC3 PPI | miR-122 sensor
Brc1ccc(-n2cnc(-c3ccccc3)c2)cc1 | 5 | -3 | 51* | 0 | 1 | 11
CC1CN(C(=S)Nc2ccccc2)N(c2ccccc2)C1 (stereo unspecified) | . | -1 | 67* | -1 | 2 | .
CCc1noc(C)c1C(=O)Nc1nc2c(C)cccc2s1 | 3 | -3 | -7 | 1 | -3 | -4
C[C@@H]1CN([C@H](C)CO)S(=O)(=O)c2ccc(-c3ccc(C#N)cc3)cc2O[C@H]1CN(C)Cc1cccc(F)c1 | -16 | . | . | 8.1* | -8 | 3[16.7 µM]
CCC(=NCCc1ccccc1)C1=C(O)CCC1=O | 2 | -1 | 64* | . | -2 | 4
CO[C@@H]1CN(C)C(=O)c2ccc(NC(=O)NC(C)C)cc2OC[C@@H](C)N(Cc2cncnc2)C[C@@H]1C | 2 | . | . | -2 | . | -2[16.7 µM]
O=C(CSC1=NNC(c2ccccn2)S1)Nc1cccc(Cl)c1 (stereo unspecified) | 15 | -1 | . | 0 | 12 | -6
COc1cccc(NC(=O)CSc2nn3c(=O)c(C)nnc3s2)c1 | . | -2 | -2 | 2 | 67* | 2
CCCCOc1ccc(S(=O)(=O)Nc2ccc(NC(C)=O)cc2)cc1 | . | -1 | . | . | -3 | 205*
CCc1noc(C)c1C(=O)Nc1ncc(C)s1 | 1 | -3 | 35* | . | 6 | 5
C[C@@H]1CN([C@H](C)CO)C(=O)c2cc(NS(=O)(=O)c3cccs3)ccc2O[C@@H]1CN(C)Cc1ccc(Oc2ccccc2)cc1 | -17 | . | . | -6 | 8 | 53[16.7 µM]
CC(C)C#Cc1ccc2c(c1)O[C@H](CN(C)C(=O)C1CCC1)[C@@H](C)CN([C@H](C)CO)S2(=O)=O | . | . | . | -1 | . | 75[16.7 µM]
Cn1c(=S)[nH]c2scc(-c3cccs3)c2c1=O | 3 | -1 | 66* | 0 | 19 | .
Cc1ccc(S(=O)(=O)c2cc3ccccc3nc2N)cc1 | -7 | 13 | 40* | 0 | 2 | 12
COc1ccc(N2C(=O)CCC(C(=O)N3CCCCC3)C2c2ccc(OC)c(OC)c2)cc1 (stereo unspecified) | -12 | . | 13 | . | -5 | 2
CCc1nc(N)nc(N)c1-c1ccc(N(C)Cc2ccccc2)c([N+](=O)[O-])c1 | 14 | 0 | -5 | 2 | 5 | -3
CC(C)(C)c1ccc(OCC(=O)N/N=C/C2CC=CCC2)cc1 (stereo unspecified) | -21 | -2 | -4 | -3 | 25* | -1
COc1cccc(-c2cc(C(=O)NCc3ccco3)c3ccccc3n2)c1 | 6 | -4 | -1 | 0 | -3 | 2
CNC(=O)C1CC(=O)N(c2ccc(OCC(=O)Nc3ccccc3)cc2)C1 (stereo unspecified) | -4 | 0 | . | 10* | -10 | -5
Cc1ccc(S(=O)(=O)N(C)C[C@H]2Oc3ccc(NS(=O)(=O)c4cn(C)cn4)cc3C(=O)N([C@@H](C)CO)C[C@@H]2C)cc1 | 0 | . | . | 1 | . | 5[16.7 µM]
COc1cccc(CN2CC(C(=O)NCCc3ccccc3C(F)(F)F)CCC2=O)c1 (stereo unspecified) | -3 | -1 | 57* | 1 | -3 | -1
Cc1ccc(S(=O)(=O)Nc2cccc3c2O[C@@H](CN(C)C(=O)NC(C)C)[C@@H](C)CN([C@H](C)CO)C3=O)cc1 | -3 | . | . | 2 | -11 | -3[16.7 µM]
COc1ccc(CSc2cccc3cccnc23)cc1[N+](=O)[O-] | . | -3 | -1 | . | 45* | .
N#Cc1ccccc1OCC(=O)Nc1nc(-c2ccccn2)cs1 | -2 | . | . | 2 | . | -10
COC(=O)c1ccc(S(=O)(=O)N2CCc3ccccc32)cc1 | -24 | -1 | -2 | 12* | -4 | 5
Cc1noc(C)c1NC(=O)N(C)C[C@H]1Oc2ccc(NC(=O)CCC(F)(F)F)cc2C(=O)N([C@@H](C)CO)C[C@H]1C | -1 | . | . | -3 | -1 | 1[16.7 µM]
COC(=O)c1ccc(C(c2c(C)[nH][nH]c2=O)c2c(C)[nH][nH]c2=O)cc1 | -6 | 1 | -2 | 3 | 5 | -6
CCCNC(=O)Nc1ccc2c(c1)OC[C@@H](C)N(Cc1ccccn1)C[C@H](C)[C@@H](OC)CN(C)C2=O | -4 | . | . | -1 | 10 | .
